In ChEMBL document CHEMBL3745658, “An Orally Bioavailable, Indole-3-glyoxylamide Based Series of Tubulin Polymerization Inhibitors Showing Tumor Growth Inhibition in a Mouse Xenograft Model of Head and Neck Cancer” (J Med Chem, 2015):
Converted amounts (≈) assume the structure as drawn. The source made the active and inactive calls. No cut-off for these calls is given here.

Legend:
[1] = test system: FaDu; assay: Selectivity index, ratio of EC50 for cell cycle arrest in human FADU cells to LC50 for cytotoxicity against human FADU cells; assay type: functional
Procedure, shortened: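 G2/M arrest EC50 came from a 24 h dose–response of propidium iodide flow cytometry in FaDu cells. It was compared with the LC50 from a 72 h MTT assay in FaDu cells (triplicate wells, A570, viability relative to DMSO, nonlinear regression).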

[2] = test system: FaDu; assay: Cell cycle arrest in human FADU cells assessed as accumulation at G2/M phase after 24 hrs by propidium iodide staining-based flow cytometry; assay type: functional
Procedure, shortened: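 FaDu cells seeded at 10^5/well, attached overnight, then exposed to compound in full growth medium at 37 °C for 24 h. Cells were trypsinized, fixed in ice-cold 70% ethanol, treated with RNase A (100 μg/mL), stained overnight in the dark with propidium iodide (50 μg/mL), and analysed by flow cytometry with at least 10000 events per sample.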

[3] = Solubility in 2% DMSO containing 50 mM potassium phosphate buffer solution at pH 7.4 by dynamic light scattering method; conditions: 50 mM potassium phosphate buffer with 2% DMSO
[4] = test system: SCC-4; assay: Cytotoxicity against human SCC4 cells assessed as reduction in cell viability after 72 hrs by MTT assay; assay type: functional, cell-based
Procedure, shortened: (§1)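 Cells plated at an appropriate density and left 24 h to attach, then dosed in triplicate with compound diluted from 10 mM DMSO stocks into full growth medium (added at 2× final concentration). After 72 h, cells PBS-washed and given MTT (0.5 mg/mL in PBS) for 45−60 min. Formazan dissolved in 0.1 M HCl/2-propanol, A570 read (650 nm reference). Viability normalised to DMSO control; LC50 by nonlinear regression.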

[5] = test system: FaDu; assay: Cytotoxicity against human FADU multicellular tumor spheroid assessed as induction of spheroid disruption incubated for 7 days by light microscopy; assay type: functional, cell-based; conditions: for EC50: 168 h
Procedure, shortened: (§2)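 Monocultured FaDu spheroids dosed over a concentration range and imaged at 0, 2, 4 and 7 days post-dosing. Volume followed over time, fragmentation scored at the 7-day end point, and EC50 for disruption derived from 7-day dose–response plots. Two independent experiments, mean ± SEM.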

[6] = Apparent permeability from apical to basolateral side in human Caco2 cells assessed as drug recovery at 10 uM at pH 7.4 after 60 mins by mass spectrometry; assay type: ADME, cell-based; conditions: Caco-2, pH 7.4, read-out: Drug recovery
[7] = Efflux ratio of apparent permeability from basolateral to apical side over apical to basolateral side in human Caco2 cells; conditions: Caco-2
[8] = test system: SH-SY5Y; assay: Cytotoxicity against human SH-SY5Y cells assessed as reduction in cell viability after 72 hrs by MTT assay; assay type: functional, cell-based; procedure, shortened: as §1
[9] = test system: FaDu; assay: Antitumor activity against human FADU cells xenografted in CD-1 mouse assessed as tumor volume recovery at 10 mg/kg, po qd for 10 days measured between 6 and 9 days; assay type: functional, organism-based
Procedure, shortened: (§3)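 FaDu xenografts established in mice, then test agent given by oral gavage once daily for 10 days; tumor volume followed against an untreated control group, with significance assessed at days 3, 6, 9, 13 and 15.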

[10] = test system: FaDu; assay: Cytotoxicity against human FADU multicellular tumor spheroid assessed as effect on normal spheroid growth at 1 uM incubated for 2 to 3 days by light microscop; assay type: cell-based
Procedure, shortened: (§4)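 FaDu monoculture spheroids were dosed once and imaged at 0, 2, 4 and 7 days after dosing. Fragmentation and growth were judged against untreated spheroids.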

[11] = molecular target: T1, Tubulin (Sus scrofa) (UniProt P02554+P02550); assay: Displacement of [3H]-paclitaxel from biotinylated porcine tubulin after 25 mins by competitive binding assay; assay type: protein assay
Procedure, shortened: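 Biotinylated porcine tubulin precoupled to SPA beads for 30 min at 4 °C, then 0.05 μM [3H]-paclitaxel and test compound added in G-PEM with 1 mM GTP, 3% DMSO, duplicate wells, 25 min at rt. Nonspecific binding taken with 1000-fold unlabeled excess. IC50 from seven-point semilog curves, four-parameter fit.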

[12] = test system: FaDu; assay: Cytotoxicity against human FADU multicellular tumor spheroid assessed as dispersion of cells from the spheroid at 1 uM incubated for 2 to 7 days by light microscopy; assay type: functional, cell-based; procedure, shortened: as §4
[13] = test system: FaDu; assay: Induction of microtubule disruption in human FADU cells assessed as multipolarization of spindle at 50 nM after 24 hrs by immunofluorescence staining method; assay type: functional, cell-based
[14] = test system: FaDu; assay: Induction of microtubule disruption in human FADU cells at 250 nM after 24 hrs by immunofluorescence staining method; assay type: functional, cell-based
[15] = Metabolic stability in CD-1 mouse liver microsomes assessed as half life at 1 uM preincubated for 5 mins before addition of NADPH by LC-MS/MS method; assay type: ADME
[16] = Solubility in 2% DMSO containing 50 mM potassium phosphate buffer solution pH 7.4 at 10 uM by dynamic light scattering method; conditions: pH 7.4, 10 µM
[17] = test system: FaDu; assay: Ratio of EC50 for human FADU multicellular tumor spheroid to LC50 for human FADU cells; assay type: functional
Procedure, shortened: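 FaDu spheroids were dosed over a range of concentrations, and spheroid volume was measured at the 7-day endpoint. EC50 for disruption came from dose–response plots, combining two independent experiments. This was compared with the 72 h monolayer MTT LC50 (triplicate wells, nonlinear regression, viability relative to DMSO).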

[18] = test system: MES-SA/Dx5; assay: Cytotoxicity against multidrug resistant human MES-SA/Dx5 cells assessed as reduction in cell viability after 72 hrs by MTT assay; assay type: functional, cell-based; procedure, shortened: as §1
[19] = test system: MES-SA; assay: Cytotoxicity against human MES-SA cells assessed as reduction in cell viability after 72 hrs by MTT assay; assay type: functional, cell-based; procedure, shortened: as §1
[20] = molecular target: T2, Tubulin (Sus scrofa, UniProt P02554+P02550); assay: Displacement of [3H]-colchicine from biotinylated porcine tubulin after 2 hrs by competitive binding assay; assay type: protein assay
Procedure, shortened: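 Biotinylated porcine tubulin (750 ng/well) with 0.1 μM [3H]-colchicine and test compound in G-PEM with 1 mM GTP, 3% DMSO, duplicate wells, 2 h at 37 °C. Streptavidin SPA beads then added for 45 min at 37 °C. Nonspecific binding taken with 1000-fold unlabeled excess. IC50 from seven-point semilog curves, four-parameter fit.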

[21] = molecular target: T1, Tubulin (Sus scrofa); assay: Displacement of [3H]-vinblastine from biotinylated porcine tubulin after 15 mins by competitive binding assay; assay type: protein assay
Procedure, shortened: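 Biotinylated porcine tubulin, 0.2 μM [3H]-vinblastine, SPA beads and test compound combined together in G-PEM with 1 mM GTP, 3% DMSO, duplicate wells, 15 min at rt before counting. Nonspecific binding taken with 1000-fold unlabeled excess. IC50 from seven-point semilog curves, four-parameter fit.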

[22] = Apparent permeability from apical to basolateral side in human Caco2 cells at 10 uM at pH 7.4 after 60 mins by mass spectrometry; conditions: Caco-2, pH 7.4
[23] = test system: SK-MEL-28; assay: Cytotoxicity against human SK-MEL-28 cells assessed as reduction in cell viability after 72 hrs by MTT assay; assay type: functional, cell-based; procedure, shortened: as §1
[24] = molecular target: T2, Tubulin; assay: Inhibition of porcine brain tubulin polymerization assessed as reduction in GTP-induced microtubule assembly after 60 mins by OD340 method
[25] = test system: FaDu; assay: Cytotoxicity against human FADU cells assessed as reduction in cell viability after 72 hrs by MTT assay; assay type: functional; conditions: read-out: LC50 (the source's name)
[26] = test system: FaDu; assay: Antitumor activity against human FADU cells xenografted in CD-1 mouse assessed as inhibition of tumor growth at 10 to 20 mg/kg, po qd for 10 days measured at 3 to 9 days; assay type: functional, organism-based; procedure, shortened: as §3
[27] = test system: FaDu; assay: Cytotoxicity against human FADU multicellular tumor spheroid assessed as reduction of spheroid volume by light microscopy; assay type: functional, cell-based; procedure, shortened: as §2
[28] = test system: FaDu; assay: Cytotoxicity against human FADU multicellular tumor spheroid assessed as dispersion of cells from the spheroid at 0.25 uM incubated for 2 to 7 days by light microscopy; assay type: functional, cell-based; procedure, shortened: as §2
[29] = test system: FaDu; assay: Induction of mitotic spindle defects in human FADU cells at 15 nM after 24 hrs by immunofluorescence staining method; assay type: functional, cell-based
[30] = Aqueous solubility of the compound by UV-HPLC
[31] = test system: FaDu; assay: Induction of microtubule disruption in human FADU cells at 50 nM after 24 hrs by immunofluorescence staining method; assay type: functional, cell-based
[32] = test system: FaDu; assay: Cytotoxicity against human FADU multicellular tumor spheroid assessed as effect on normal spheroid growth at 0.25 uM incubated for 2 to 3 days by light microscopy; assay type: cell-based; procedure, shortened: as §2

| SMILES | solubility kinetic [3] | Activity [4] | EC50 [5] | efflux ratio [7] | Activity [8] | Activity [11] | half-life at 1 µM [15] | solubility [16] | Ratio [17] | Activity [18] | Activity [19] | IC50 [20] | Activity [21] | Papp A→B at 1 h, 10 µM [22] | Activity [23] | IC50 [24] | CC50 [25] | further results |
| --- | --- | --- | --- | --- | --- | --- | --- | --- | --- | --- | --- | --- | --- | --- | --- | --- | --- | --- |
| COCCn1cc(C(=O)C(=O)Nc2ccc(OC(C)C)nc2)c2ccccc21 | 10 µM (≈ 3.81 µg/mL) | Active | 113 nM | 0.9 | Active | inactive | 99 min | soluble | 2 | Active | Active | 500 nM | Active | 15.2 ×10⁻⁶ cm/s | Active | 6600 nM | 55 nM | Ratio [1]: 2; Activity [2]: Dose-dependent effect; EC50 [2]: 90 nM; Activity [5]: Dose-dependent effect; recovery at 1 h, 10 µM [6]: < 50%; TGI [9]: inactive; Activity [10]: Non-toxic; Activity [12]: Active; Activity [13]: Active; Activity [14]: Active; TGI [26]: Active; Activity [27]: Dose-dependent effect |
| COCC(C)n1cc(C(=O)C(=O)Nc2ccc(OC)nc2)c2ccccc21 (stereo unspecified) | 40 µM (≈ 14.7 µg/mL) | Active | 39 nM | 1.1 | Active | inactive | 16 min | soluble | 3 | Active | Active | 160 nM | inactive | 33.6 ×10⁻⁶ cm/s | Active | 3900 nM | 12 nM | Activity [28]: Active; Activity [29]: Active; solubility [30]: 10 µM (≈ 3.67 µg/mL); Activity [31]: Active; Activity [32]: Non-toxic |
